Laboratory results: ChEMBL document CHEMBL4152256, “Structure-activity relationship of new antimalarial 1-aryl-3-susbtituted propanol derivatives: Synthesis, preliminary toxicity profiling, parasite life cycle stage studies, target exploration, and targeted delivery” (Eur J Med Chem, 2018)
pIC50: −log10 of the molar value.

How the values were obtained:
[1] = Genotoxicity in Salmonella typhimurium TA1535 harboring pSK1002 assessed as survival at 0.008 mg/ml in absence of Sprague-Dawley rat liver S9 fraction after by SOS/umu assay relative to control; format: toxicity, organism-based; conditions: salmonella enterica subsp. enterica serovar typhimurium, read-out: Survival
[2] = Genotoxicity in Salmonella typhimurium TA1535 harboring pSK1002 assessed as survival at 0.002 mg/ml in presence of Sprague-Dawley rat liver S9 fraction after by SOS/umu assay relative to control; format: toxicity, organism-based; conditions: salmonella enterica subsp. enterica serovar typhimurium, read-out: Survival
[3] = Genotoxicity in Salmonella typhimurium TA1535 harboring pSK1002 assessed as umu gene induction at 0.031 mg/ml in absence of Sprague-Dawley rat liver S9 fraction after by SOS/umu assay relative to control; format: toxicity, organism-based; conditions: salmonella enterica subsp. enterica serovar typhimurium, read-out: FC
[4] = Genotoxicity in Salmonella typhimurium TA1535 harboring pSK1002 assessed as survival at 0.008 mg/ml in presence of Sprague-Dawley rat liver S9 fraction after by SOS/umu assay relative to control; format: toxicity, organism-based; conditions: salmonella enterica subsp. enterica serovar typhimurium, read-out: Survival
[5] = Genotoxicity in Salmonella typhimurium TA1535 harboring pSK1002 assessed as survival at 0.125 mg/ml in absence of Sprague-Dawley rat liver S9 fraction after by SOS/umu assay relative to control; format: toxicity, organism-based; conditions: salmonella enterica subsp. enterica serovar typhimurium, read-out: Survival
[6] = Genotoxicity in Salmonella typhimurium TA1535 harboring pSK1002 assessed as umu gene induction at 0.016 mg/ml in absence of Sprague-Dawley rat liver S9 fraction after by SOS/umu assay relative to control; format: toxicity, organism-based; conditions: salmonella enterica subsp. enterica serovar typhimurium, read-out: FC
[7] = Cytotoxicity against human HepG2A16 cells by MTT assay; format: cell-based; conditions: HepG2A16 cells
In short: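 MTT viability assay on HepG2-A16 cells, giving CC50 values.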

[8] = Genotoxicity in Salmonella typhimurium TA1535 harboring pSK1002 assessed as survival at 0.002 mg/ml in absence of Sprague-Dawley rat liver S9 fraction after by SOS/umu assay relative to control; format: toxicity, organism-based; conditions: salmonella enterica subsp. enterica serovar typhimurium, read-out: Survival
[9] = Genotoxicity in Salmonella typhimurium TA1535 harboring pSK1002 assessed as umu gene induction at 0.002 mg/ml in absence of Sprague-Dawley rat liver S9 fraction after by SOS/umu assay relative to control; format: toxicity, organism-based; conditions: salmonella enterica subsp. enterica serovar typhimurium, read-out: FC
[10] = Genotoxicity in Salmonella typhimurium TA1535 harboring pSK1002 assessed as survival at 0.031 mg/ml in absence of Sprague-Dawley rat liver S9 fraction after by SOS/umu assay relative to control; format: toxicity, organism-based; conditions: salmonella enterica subsp. enterica serovar typhimurium, read-out: Survival
[11] = Genotoxicity in Salmonella typhimurium TA1535 harboring pSK1002 assessed as umu gene induction at 0.063 mg/ml in absence of Sprague-Dawley rat liver S9 fraction after by SOS/umu assay relative to control; format: toxicity, organism-based; conditions: salmonella enterica subsp. enterica serovar typhimurium, read-out: FC
[12] = Genotoxicity in Salmonella typhimurium TA1535 harboring pSK1002 assessed as survival at 0.001 mg/ml in presence of Sprague-Dawley rat liver S9 fraction after by SOS/umu assay relative to control; format: toxicity, organism-based; conditions: salmonella enterica subsp. enterica serovar typhimurium, read-out: Survival
Plasmodium falciparum [13] = assay: Antiplasmodial activity against chloroquine-sensitive Plasmodium falciparum 3D7 by [3H]-hypoxanthine incorporation assay; format: functional, organism-based; conditions: Plasmodium falciparum, 3D7
In short: (§1)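 Blood-stage P. falciparum 3D7 and FCR-3 were tested by a modified [3H]-hypoxanthine incorporation assay. Chloroquine was the reference in all runs.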

[14] = Genotoxicity in Salmonella typhimurium TA1535 harboring pSK1002 assessed as umu gene induction at 0.008 mg/ml in presence of Sprague-Dawley rat liver S9 fraction after by SOS/umu assay relative to control; format: toxicity, organism-based; conditions: salmonella enterica subsp. enterica serovar typhimurium, read-out: FC
[15] = Genotoxicity in Salmonella typhimurium TA1535 harboring pSK1002 assessed as umu gene induction at 0.001 mg/ml in absence of Sprague-Dawley rat liver S9 fraction after by SOS/umu assay relative to control; format: toxicity, organism-based; conditions: salmonella enterica subsp. enterica serovar typhimurium, read-out: FC
[16] = Genotoxicity in Salmonella typhimurium TA1535 harboring pSK1002 assessed as umu gene induction at 0.125 mg/ml in absence of Sprague-Dawley rat liver S9 fraction after by SOS/umu assay relative to control; format: toxicity, organism-based; conditions: salmonella enterica subsp. enterica serovar typhimurium, read-out: FC
[17] = Genotoxicity in Salmonella typhimurium TA1535 harboring pSK1002 assessed as umu gene induction at 0.001 mg/ml in presence of Sprague-Dawley rat liver S9 fraction after by SOS/umu assay relative to control; format: toxicity, organism-based; conditions: salmonella enterica subsp. enterica serovar typhimurium, read-out: FC
[18] = Genotoxicity in Salmonella typhimurium TA1535 harboring pSK1002 assessed as survival at 0.063 mg/ml in absence of Sprague-Dawley rat liver S9 fraction after by SOS/umu assay relative to control; format: toxicity, organism-based; conditions: salmonella enterica subsp. enterica serovar typhimurium, read-out: Survival
[19] = Genotoxicity in Salmonella typhimurium TA1535 harboring pSK1002 assessed as survival at 0.125 mg/ml in presence of Sprague-Dawley rat liver S9 fraction after by SOS/umu assay relative to control; format: toxicity, organism-based; conditions: salmonella enterica subsp. enterica serovar typhimurium, read-out: Survival
[20] = Genotoxicity in Salmonella typhimurium TA1535 harboring pSK1002 assessed as umu gene induction at 0.063 mg/ml in presence of Sprague-Dawley rat liver S9 fraction after by SOS/umu assay relative to control; format: toxicity, organism-based; conditions: salmonella enterica subsp. enterica serovar typhimurium, read-out: FC
[21] = Genotoxicity in Salmonella typhimurium TA1535 harboring pSK1002 assessed as umu gene induction at 0.004 mg/ml in absence of Sprague-Dawley rat liver S9 fraction after by SOS/umu assay relative to control; format: toxicity, organism-based; conditions: salmonella enterica subsp. enterica serovar typhimurium, read-out: FC
[22] = Genotoxicity in Salmonella typhimurium TA1535 harboring pSK1002 assessed as survival at 0.063 mg/ml in presence of Sprague-Dawley rat liver S9 fraction after by SOS/umu assay relative to control; format: toxicity, organism-based; conditions: salmonella enterica subsp. enterica serovar typhimurium, read-out: Survival
[23] = Genotoxicity in Salmonella typhimurium TA1535 harboring pSK1002 assessed as survival at 0.016 mg/ml in absence of Sprague-Dawley rat liver S9 fraction after by SOS/umu assay relative to control; format: toxicity, organism-based; conditions: salmonella enterica subsp. enterica serovar typhimurium, read-out: Survival
[24] = Genotoxicity in Salmonella typhimurium TA1535 harboring pSK1002 assessed as survival at 0.004 mg/ml in absence of Sprague-Dawley rat liver S9 fraction after by SOS/umu assay relative to control; format: toxicity, organism-based; conditions: salmonella enterica subsp. enterica serovar typhimurium, read-out: Survival
[25] = Genotoxicity in Salmonella typhimurium TA1535 harboring pSK1002 assessed as umu gene induction at 0.016 mg/ml in presence of Sprague-Dawley rat liver S9 fraction after by SOS/umu assay relative to control; format: toxicity, organism-based; conditions: salmonella enterica subsp. enterica serovar typhimurium, read-out: FC
[26] = Genotoxicity in Salmonella typhimurium TA1535 harboring pSK1002 assessed as umu gene induction at 0.002 mg/ml in presence of Sprague-Dawley rat liver S9 fraction after by SOS/umu assay relative to control; format: toxicity, organism-based; conditions: salmonella enterica subsp. enterica serovar typhimurium, read-out: FC
Plasmodium falciparum [27] = assay: Antiplasmodial activity against multidrug-resistant Plasmodium falciparum FCR-3 by [3H]-hypoxanthine incorporation assay; format: functional, organism-based, FCR-3/Gambia; conditions: Plasmodium falciparum, FCR-3/Gambia; in short: as §1
[28] = Genotoxicity in Salmonella typhimurium TA1535 harboring pSK1002 assessed as umu gene induction at 0.125 mg/ml in presence of Sprague-Dawley rat liver S9 fraction after by SOS/umu assay relative to control; format: toxicity, organism-based; conditions: salmonella enterica subsp. enterica serovar typhimurium, read-out: FC
[29] = Genotoxicity in Salmonella typhimurium TA1535 harboring pSK1002 assessed as umu gene induction at 0.031 mg/ml in presence of Sprague-Dawley rat liver S9 fraction after by SOS/umu assay relative to control; format: toxicity, organism-based; conditions: salmonella enterica subsp. enterica serovar typhimurium, read-out: FC
[30] = Genotoxicity in Salmonella typhimurium TA1535 harboring pSK1002 assessed as survival at 0.001 mg/ml in absence of Sprague-Dawley rat liver S9 fraction after by SOS/umu assay relative to control; format: toxicity, organism-based; conditions: salmonella enterica subsp. enterica serovar typhimurium, read-out: Survival

Structure (SMILES): COc1ccccc1C1=CCN(CCC(O)c2ccc(F)c3ccccc23)CC1 (stereo not given)
- viability at 0.008 mg/ml [1]: 76.4%
- viability at 0.002 mg/ml [2]: 101%
- fold induction at 0.031 mg/ml [3]: 1.3
- viability at 0.008 mg/ml [4]: 96.9%
- viability at 0.125 mg/ml [5]: 114%
- fold induction at 0.016 mg/ml [6]: 1.2
- CC50 [7]: 17700 nM
- viability at 0.002 mg/ml [8]: 86.6%
- fold induction at 0.002 mg/ml [9]: 0.9
- viability at 0.031 mg/ml [10]: 47.2%
- fold induction at 0.063 mg/ml [11]: 0.5
- viability at 0.001 mg/ml [12]: 106%
- pIC50 (Plasmodium falciparum [13]): 7.00
- fold induction at 0.008 mg/ml [14]: 0.7
- fold induction at 0.001 mg/ml [15]: 0.9
- fold induction at 0.125 mg/ml [16]: 0.4
- fold induction at 0.001 mg/ml [17]: 0.8
- viability at 0.063 mg/ml [18]: 90.7%
- viability at 0.125 mg/ml [19]: 79.1%
- fold induction at 0.063 mg/ml [20]: 0.6
- fold induction at 0.004 mg/ml [21]: 0.9
- viability at 0.063 mg/ml [22]: 76%
- viability at 0.016 mg/ml [23]: 50.6%
- viability at 0.004 mg/ml [24]: 76.7%
- fold induction at 0.016 mg/ml [25]: 0.8
- fold induction at 0.002 mg/ml [26]: 0.9
- pIC50 (Plasmodium falciparum [27]): 5.89
- fold induction at 0.125 mg/ml [28]: 0.7
- fold induction at 0.031 mg/ml [29]: 0.5
- viability at 0.001 mg/ml [30]: 81.7%

Structure (SMILES): Nc1ccc(N2CCC(NCCC(O)c3ccc(F)c4ccccc34)CC2)c(C(F)(F)F)c1 (stereo not given)
- viability at 0.008 mg/ml [1]: 27.7%
- viability at 0.002 mg/ml [2]: 116%
- fold induction at 0.031 mg/ml [3]: 0.7
- viability at 0.008 mg/ml [4]: 104%
- viability at 0.125 mg/ml [5]: 32.4%
- fold induction at 0.016 mg/ml [6]: 0.8
- CC50 [7]: 11000 nM
- viability at 0.002 mg/ml [8]: 150%
- fold induction at 0.002 mg/ml [9]: 0.7
- viability at 0.031 mg/ml [10]: 31.5%
- fold induction at 0.063 mg/ml [11]: 0.6
- viability at 0.001 mg/ml [12]: 119%
- pIC50 (Plasmodium falciparum [13]): 6.85
- fold induction at 0.008 mg/ml [14]: 1.1
- fold induction at 0.001 mg/ml [15]: 1.1
- fold induction at 0.125 mg/ml [16]: 0.4
- fold induction at 0.001 mg/ml [17]: 0.6
- viability at 0.063 mg/ml [18]: 27.7%
- viability at 0.125 mg/ml [19]: 107%
- fold induction at 0.063 mg/ml [20]: 0.4
- fold induction at 0.004 mg/ml [21]: 0.8
- viability at 0.063 mg/ml [22]: 55.7%
- viability at 0.016 mg/ml [23]: 28.3%
- viability at 0.004 mg/ml [24]: 38.7%
- fold induction at 0.016 mg/ml [25]: 1.4
- fold induction at 0.002 mg/ml [26]: 1.4
- pIC50 (Plasmodium falciparum [27]): 7.10
- fold induction at 0.125 mg/ml [28]: 0.1
- fold induction at 0.031 mg/ml [29]: 1
- viability at 0.001 mg/ml [30]: 101%
